Compound activity deposited in PubChem by Broad Institute.
Hits are enriched below; roughly 2.4% of the tested compounds scored in any of these assays.
CASP6 VEID inh – human caspase-6 inhibitors, primary screen, biochemical, VEID-R110 fluorescence, single point, set 2; purified caspase-6, Z-VEID-R110 cleavage fluorescence; P55212; hit rate 0.53% among 350,000; inhibition, % at 12.5 µM;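 active = mean inhibition across replicates at least about 35%, with every replicate also reaching that limit, limit read from the data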;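 also: 0% = median of neutral control wells and 100% = no fluorescence left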
Ecoli rRNA inh – reduced GFP signal of wild-type E. coli, primary screen, bacterial rRNA inhibitor project, GFP/RFP fluorescence, OD600, single point. GFP signal change (wild-type ribosome), % (no concentration beside the values). E. coli WT GFP vs humanized-ribosome RFP mutants, 24 h; hits give low values; DMSO median 0, no signal -100. hit rate 1.6% among 350,000;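 active = significant combined selectivity score with lowered wild-type GFP, culture density cut under 30%, mutant RFP and density less affected; inactive = any of these conditions unmet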
S100A4 MyoIIA – inhibitors of S100A4-myosin IIA peptide binding, primary screen, biochemical, fluorescence polarization, TAMRA-MyoIIA peptide; inhibition, % at 10.7 µM; Protein S100-A4 (Homo sapiens), P26447; AID 652163, 2013; hit rate 0.14% among 360,000;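 active = mean inhibition of at least 70% across replicates, with every replicate also reaching that level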
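Material: S100A4 monomer protein / Buffer or medium: 50 mM HEPES pH 7.2, 10 mM CaCl2, 100 mM KCl / Times: 5 min incubation before reading / Benchmarks: neutral control DMSO, positive control TFP / Reagent: labelled myosin peptide probe, 5 nM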
ERAP1 inh – human ERAP1 aminopeptidase inhibitors, primary screen, biochemical, single point, plate reader. Endoplasmic reticulum aminopeptidase 1 (Homo sapiens), Q9NZ08. recombinant ERAP1, Leu-AMC fluorescence, 60 min. inhibition, % at 10.7 µM. hit rate 0.15% among 340,000;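 active = mean replicate inhibition of at least 30%, or all replicates individually reaching that 30% level; inactive = mean below 30% and not every replicate reaching it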;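 also: 0% = neutral control wells and 100% = L-leucinethiol positive control wells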
ARNT TACC3 PPI – disruptors of ARNT/TACC3 protein interaction, primary screen, biochemical, AlphaScreen, single concentration; AID 623870, 2012; hit rate 0.66% among 390,000; AlphaScreen His-ARNT PAS-B/GST-TACC3 binding, luminescence; TACC3 fragment carries E629A point mutation; Transforming acidic coiled-coil-containing protein 3 (Homo sapiens), Q9Y6A5; inhibition, % at 9.99 µM;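 active = mean inhibition of replicates at least 50% and at least half of replicates each reaching 50%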;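 also: 0% = complete ARNT plus TACC3 wells and 100% = ARNT alone without TACC3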
PGC1a acetyl inh – inhibitors of PGC1a acetylation signal, primary screen, cell-based, U2OS, AlphaScreen, inhibitor mode; AlphaScreen anti-acetyl-lysine; with virally co-expressed GCN5 acetyltransferase; inhibition, % at 15.6 µM; hit rate 0.17% among 350,000;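 active = every replicate shows inhibition of at least 40%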;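 also: 0% = neutral control wells and 100% = positive control wells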
* = called active by the depositor; / = no result shown.

SMILES | CASP6 VEID inh | Ecoli rRNA inh | S100A4 MyoIIA | ERAP1 inh | ARNT TACC3 PPI | PGC1a acetyl inh
CCN(CC(=O)NC(C)(C)C)Cc1nc2c(Br)cc(Br)cc2c(=O)[nH]1 | 1 | -29* | -3 | 2 | 33 | 10
CCS(=O)(=O)N1CC(=O)N2[C@H](CO)[C@@H](c3ccc(-c4ccccc4C)cc3)[C@@H]2C1 | / | -1 | / | / | / | /
C[C@@H]1CN([C@H](C)CO)C(=O)c2cccc(NC(=O)CCCCCC(=O)Nc3ccccc3N)c2O[C@H]1CN(C)S(=O)(=O)c1cccs1 | 3 | -1 | 74* | -1 | / | -2
Cc1csc(SCC(=O)NCCc2ccc(Cl)cc2)n1 | 0 | -20 | -3 | 5 | -8 | /
Cc1cccc(C)c1NS(=O)(=O)c1ccc(-c2ccc(=O)[nH]n2)o1 | 41* | 0 | -4 | -1 | 5 | -12
O=C(Nc1ccc(Oc2cccc(C(F)(F)F)c2)nc1)c1ccccc1 | -2 | 8 | -5 | 4 | 15 | /
C/C(=N\Nc1nc2ccccc2[nH]1)c1ccc2c(c1)OCCO2 | / | -48* | 4 | -9 | 30 | /
C[C@H](CO)N1C[C@H](C)[C@H](CN(C)S(=O)(=O)c2ccc(F)cc2)Oc2ccc(NS(=O)(=O)c3cccs3)cc2CC1=O | -1 | 0 | 13 | 0 | -7 | 5
Cc1ccc(NC(=O)COc2cccc(/C=C3\SC(=S)N(CCC(=O)O)C3=O)c2)cc1Cl | 42* | -3 | 4 | 3 | 8 | 5
Cc1ccc(-n2c(O)c(C=Nc3ccccc3-c3n[nH]c(=S)[nH]c3=O)c3ccccc3c2=O)c(C)c1 | 11 | -44 | 8 | 15 | -10 | -7
CC(C)NC(=O)N1C[C@H]2[C@@H](c3ccccc31)[C@H](CO)N2C(=O)c1ccccc1 | -6 | -1 | 9 | 0 | -4 | 4
CN(C)CCN(C(=O)c1ccc2c(c1)OCCO2)c1nc2ccc(Cl)cc2s1 | -6 | -1 | -3 | -1 | 46* | -2
O=C(N/N=C/c1ccccc1Cl)c1n[nH]c2c1CCCC2 | 1 | 18 | -6 | -4 | 2 | /
C[C@H]1CN([C@@H](C)CO)C(=O)c2cc(C#CC3(O)CCCC3)cnc2O[C@@H]1CN(C)Cc1ccccc1 | -1 | 1 | -4 | 2 | 1 | 6
CCOc1ccccc1CNC(=O)c1cc2occc2n1C | 1 | 2 | 183* | 4 | 17 | -3
CN1c2ccccc2Sc2cc(N)ccc21 | 54* | 0 | -9 | 3 | -21 | -4
COC(=O)c1ccc(C(=O)Nc2nnc(-c3cccnc3)o2)cc1 | -2 | 10 | 1 | -2 | / | /
C[C@@H]1CCCCO[C@@H](CN(C)C(=O)Nc2ccc(C(F)(F)F)cc2)[C@H](C)CN([C@H](C)CO)C(=O)c2cc(NC(=O)Nc3ccccc3)ccc2O1 | 2 | 3 | -15 | 1 | -5 | -11
COc1ccc(CN2CN(S(=O)(=O)c3ccccc3)c3nc4ccccc4nc32)cc1 | 1 | -25* | 6 | / | 2 | 6
CC(C)NC(=O)N(C)C[C@H]1Oc2cc(C#C[C@@H](C)O)ccc2S(=O)(=O)N([C@H](C)CO)C[C@H]1C | -2 | -3 | -9 | -1 | -1 | 1
CC(=O)Nc1nc2ccccc2n1CCN1CCOCC1 | / | / | / | / | -1 | /
COc1ccc(C(=O)N/N=C/c2c(CO)cnc(C)c2O)cc1 | -2 | 1 | -2 | 33* | 72* | /
COc1ccccc1-c1ccc(SCc2cccc(F)c2)nn1 | 5 | -30* | -14 | -3 | -3 | /
COCC#Cc1ccc2c(c1)O[C@H](CN(C)C(=O)C1CC1)[C@@H](C)CN([C@@H](C)CO)S2(=O)=O | 2 | 3 | -15 | 0 | 2 | -6
Cc1sc2ncn(CC(=O)Nc3cccc(S(N)(=O)=O)c3)c(=O)c2c1-c1ccccc1 | 0 | -29* | -1 | -3 | -7 | 1
SMILES | CASP6 VEID inh | Ecoli rRNA inh | S100A4 MyoIIA | ERAP1 inh | ARNT TACC3 PPI | PGC1a acetyl inh
CCNC(=O)C[C@H]1CC[C@H]2[C@@H](COc3ccc(NC(=O)NC(C)C)cc3C(=O)N2C)O1 | / | 1 | / | / | / | 2
O=C1C=CC(=O)c2c(O)c(N3CCN(CCO)CC3)c(Cl)c(O)c21 | 93* | -24 | 16 | 5 | 31* | 51*
COC(=O)C[C@@H]1CC[C@@H]2[C@@H](COc3ccc(NS(=O)(=O)c4ccccc4Cl)cc3C(=O)N2C)O1 | -2 | 1 | 4 | -3 | -5 | /
O=C1NC(=O)/C(=C\c2ccc(O)cc2O)S1 | 87* | -20 | 5 | 6 | 3 | /
CCCc1nc2oc3ccccc3c(=O)c2c(=O)n1-c1ccc(C)cc1 | -1 | -46* | 2 | 6 | / | 12
Cc1nc(-c2cccc(NC(=O)c3ccc(Cl)c(S(=O)(=O)N4CCCC4)c3)c2)cs1 | -3 | -8 | 7 | 0 | / | -11
Clc1cccc(-c2noc3ncnc(Nc4ccc5c(c4)OCO5)c23)c1 | 1 | -22* | -1 | 3 | -8 | 2
COc1ccc2c3c(n(C)c2c1)[C@@H](CO)N(C(C)=O)CC31CN(C(=O)c2ccccc2)C1 | / | 0 | / | / | / | /
CCN(CC)S(=O)(=O)c1cc(NS(=O)(=O)c2cccc(Cl)c2Cl)ccc1C | 0 | -38* | -1 | 1 | / | /
O=C(Cc1ccccn1)N1CC(=O)N2[C@@H](CO)[C@H](c3ccc(C#CC4CCCC4)cc3)[C@@H]2C1 | 2 | 2 | -12 | 32* | / | /
COc1ccccc1-c1cccc(-c2nc(C(=O)Nc3nccs3)cc3c2[C@H](CCO)N(C(=O)CC2CC2)C3)c1 | -1 | 2 | -8 | -1 | / | 11
Cc1cccc(C)c1OCc1nc2ccccc2[nH]1 | 43* | -24 | -18 | 1 | -10 | /
CCNC(=O)Nc1ccc2c(c1)C(=O)N(C)[C@H]1CC[C@H](CC(=O)Nc3ccccc3OC)O[C@@H]1CO2 | 2 | 1 | 51 | -9 | / | 2
CC(C)NC(=O)N(C)C[C@H]1OCCCC[C@H](C)Oc2ccc(NC(=O)CCCN(C)C)cc2C(=O)N([C@H](C)CO)C[C@@H]1C | 2 | 5 | 17 | -2 | -4 | -3
COc1ccc2c3c(n(C)c2c1)[C@H](CO)N(C(=O)Cc1ccccc1)CC31CCN(C(C)=O)CC1 | / | -1 | / | / | / | -1
COc1cc(NC(=O)CSCc2ccc(Cl)cc2Cl)c(C(=O)O)cc1OC | 3 | -20* | 3 | 2 | -6 | 11
O=C(NCCCN1CCOCC1)C(=O)N/N=C/c1ccccc1Cl | -1 | 8 | 5 | 4 | -3 | /
